Measured values: ChEMBL document CHEMBL3864174, “Scaffold-Hopping of Aurones: 2-Arylideneimidazo[1,2-a]pyridinones as Topoisomerase IIα-Inhibiting Anticancer Agents” (ACS Med Chem Lett, 2016)
Active and inactive are the calls of the source. The calls are words filed in the database; no cut-off is given here.

Experiments:
[1] = tested on: MCF7; experiment: Antiinvasive activity in human MCF7 cells assessed as reduction in number of invaded colonies at 25 to 75 nM after 48 hrs by crystal violet-staining based colony counting; type: functional, cell-based
How it was run: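 Matrigel invasion assay in MCF-7 cells exposed to rising compound concentrations; read-out is the number of invaded colonies versus an untreated control.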

[2] = Cell cycle arrest in human MCF7 cells assessed as accumulation at G2/M phase at 50 nM after 48 hrs by propidium iodide-staining based FACS analysis (reference value: 41 +/- 2.8 %); type: functional
[3] = Downregulation of CDK1 expression in human MCF7 cells at 75 nM after 48 hrs by Western blot analysis relative to control; type: functional, cell-based
How it was run: (§1)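 Western blot of MCF-7 lysates after treatment across a concentration series. Probes were CDK1, pCDK1 (Thr 161) and cleaved caspase 3 (17 kDa). Bands were quantified by densitometry as fold change versus untreated control, with at least three repeats.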

[4] = Binding affinity to DNA (unknown origin) assessed as occurrence of hypochromism after 1 hr by UV-Vis spectrophotometric analysis
How it was run: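 UV absorption of DNA near 260 nm, recorded with and without increasing compound concentrations; hypochromism was taken as the binding read-out.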

[5] = tested on: MCF7; experiment: Induction of apoptosis in human MCF7 cells assessed as 19 kDa caspase-3 expression level at 50 nM after 48 hrs by Western blot analysis relative to control; type: functional
[6] = Cytotoxicity against African green monkey Vero cells assessed as reduction in colony formation after 48 hrs by crystal violet-staining based assay; type: toxicity, cell-based; settings: chlorocebus sabaeus
[7] = Downregulation of CDK1 expression in human MCF7 cells at 50 nM after 48 hrs by Western blot analysis relative to control; type: functional, cell-based; how it was run: as §1
[8] = tested on: MCF7; experiment: Induction of apoptosis in human MCF7 cells assessed as 19 kDa caspase-3 expression level at 75 nM after 48 hrs by Western blot analysis relative to control; type: functional
[9] = tested on: MCF7; experiment: Induction of apoptosis in human MCF7 cells assessed as increase in BAX expression at 75 nM after 48 hrs by Western blot analysis relative to control; type: functional
[10] = Downregulation of p53 expression in human MCF7 cells at 50 nM after 48 hrs by Western blot analysis relative to control; type: functional, cell-based
[11] = tested on: MCF7; experiment: Inhibition of alpha tubulin in human MCF7 cells assessed as formation of abnormal mitotic spindle at 50 to 75 uM by FITC/propidium iodide-staining based assay; type: cell-based
How it was run: (§2)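 MCF-7 cells were immunostained for α-tubulin with FITC and counterstained with propidium iodide for nuclei. Merged images were inspected for assembly distortion and abnormal mitotic spindles.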

[12] = Cytotoxicity against human MDA-MB-231 cells assessed as reduction in cell viability after 48 hrs by MTT assay; type: functional, cell-based; settings: MDA-MB-231, 48 h
[13] = tested on: MCF7; experiment: Inhibition of topoisomerase in human MCF7 cell nuclear lysates assessed as reduction in relaxation of supercoiled plasmid DNA NFkB substrate at 10 to 75 nM after 30 mins by ethidium bromide-staining based agarose gel electrophoresis
How it was run: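 Ex vivo topoisomerase assay using MCF-7 nuclear lysate with NFkB plasmid as substrate. Compound ranged from 10 nM to 75 nM, with lanes for plasmid alone and untreated lysate, and an etoposide lane at 45 µM.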

[14] = Inhibition of tubulin polymerization in human MCF7 cells assessed as suppression of protein assembly after 15 mins by spectrophotometric analysis; type: cell-based
[15] = tested on: MCF7; experiment: Induction of apoptosis in human MCF7 cells assessed as decrease in BCL-XL expression at 75 nM after 48 hrs by Western blot analysis relative to control; type: functional
[16] = tested on: MCF7; experiment: Cytotoxicity against human MCF7 cells assessed as reduction in colony formation after 48 hrs by crystal violet-staining based assay; type: functional, cell-based
[17] = Downregulation of p53 expression in human MCF7 cells at 75 nM after 48 hrs by Western blot analysis relative to control; type: functional, cell-based
[18] = tested on: HEK-293T; experiment: (§3) Cytotoxicity against HEK293T cells assessed as cells growth inhibition after 48 hrs by MTT assay; type: functional, cell-based; settings: Homo sapiens
How it was run: (§4)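 MTT colorimetric assay. HEK-293T (kidney line) and VERO cells were tested, and the IC50 was taken as the concentration giving 50% growth inhibition.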

[19] = as §3; type: functional, cell-based; settings: Homo sapiens, HEK-293T; how it was run: as §4
[20] = biological target: Cyclin-dependent kinase 1 (Homo sapiens) (UniProt P06493); experiment: Inhibition of CDK1 phosphorylation at Thr-161 residue in human MCF7 cells at 50 nM after 48 hrs by Western blot analysis relative to control; type: cell-based; how it was run: as §1
[21] = Cytotoxicity against African green monkey Vero cells assessed as cells growth inhibition after 48 hrs by MTT assay; type: toxicity, cell-based, Chlorocebus sabaeus; how it was run: as §4
[22] = tested on: MCF7; experiment: Induction of apoptosis in human MCF7 cells assessed as increase in caspase-3 expression at 50 to 75 nM after 48 hrs by TRITC/DAPI-staining based fluorescent microscopic analysis; type: functional, cell-based
How it was run: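 Caspase 3 immunocytochemistry in MCF-7 cells after increasing compound concentrations. Signal was expressed as densitometric fold change versus untreated control, with at least three repeats.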

[23] = tested on: HEK-293T; experiment: (§5) Cytotoxicity against HEK293T cells assessed as reduction in colony formation after 48 hrs by crystal violet-staining based assay; type: functional; settings: Homo sapiens
[24] = as §5; type: functional; settings: Homo sapiens, HEK-293T, read-out: LC50 (the source's name)
[25] = biological target: Cyclin-dependent kinase 1 (Homo sapiens) (UniProt P06493); experiment: Inhibition of CDK1 phosphorylation at Thr-161 residue in human MCF7 cells at 75 nM after 48 hrs by Western blot analysis relative to control; type: cell-based; how it was run: as §1
[26] = Downregulation of p21 expression in human MCF7 cells at 75 nM after 48 hrs by Western blot analysis relative to control; type: functional, cell-based
[27] = biological target: DNA topoisomerase 2-alpha (Homo sapiens) (UniProt P11388); experiment: Poison activity at human Topo2alpha using pUC19 as substrate assessed as DNA cleavage-complex formation at 100 uM measured after 20 mins by ethidium bromide staining based SDS-agarose gel electrophoresis
[28] = tested on: MCF7; experiment: Induction of apoptosis in human MCF7 cells assessed as increase in BAX expression at 50 nM after 48 hrs by Western blot analysis relative to control; type: functional
[29] = biological target: DNA topoisomerase 2-alpha (Homo sapiens) (UniProt P11388); experiment: Inhibition of human Topo2alpha-mediated kDNA decatenation at 100 uM after 30 mins by SDS-based agarose gel electrophoresis
[30] = tested on: MCF7; experiment: Induction of apoptosis in human MCF7 cells assessed as chromatin condensation up to 75 nM after 48 hrs by DAPI-nuclear staining based fluorescent microscopic analysis relative to control; type: functional, cell-based
How it was run: (§6)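 MCF-7 cells exposed to increasing compound concentrations for 48 h before DAPI was added. Nuclei were scored for chromatin condensation and fragmentation, counted as apoptotic nuclei versus untreated cells.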

[31] = tested on: MCF7; experiment: Induction of apoptosis in human MCF7 cells assessed as increase in 17 kDa caspase-3 expression at 75 nM after 48 hrs by Western blot analysis relative to control; type: functional; how it was run: as §1
[32] = tested on: MCF7; experiment: Induction of apoptosis in human MCF7 cells assessed as decrease in BCL-XL expression at 50 nM after 48 hrs by Western blot analysis relative to control; type: functional
[33] = tested on: MCF7; experiment: Induction of apoptosis in human MCF7 cells assessed as increase in apoptotic nuclei at 75 nM after 48 hrs by DAPI-nuclear staining based fluorescent microscopic analysis relative to control; type: functional; how it was run: as §6
[34] = tested on: MCF7; experiment: Inhibition of alpha tubulin in human MCF7 cells assessed as distortion in tubulin assembly at 50 to 75 uM by FITC/propidium iodide-staining based assay; type: cell-based; how it was run: as §2
[35] = tested on: MCF7; experiment: Cytotoxicity against human MCF7 cells assessed as cells growth inhibition after 48 hrs by MTT assay; type: functional, cell-based
[36] = Cytotoxicity against human MDA-MB-468 cells assessed as reduction in cell viability after 48 hrs by MTT assay; type: functional, cell-based; settings: MDA-MB-468, 48 h
[37] = Downregulation of p21 expression in human MCF7 cells at 50 nM after 48 hrs by Western blot analysis relative to control; type: functional, cell-based
[38] = tested on: MCF7; experiment: Induction of apoptosis in human MCF7 cells assessed as nuclear fragmentation up to 75 nM after 48 hrs by DAPI-nuclear staining based fluorescent microscopic analysis relative to control; type: functional, cell-based; how it was run: as §6
[39] = Cell cycle arrest in human MCF7 cells assessed as accumulation at subG1 phase at 100 nM after 48 hrs by propidium iodide-staining based FACS analysis (reference value: 0.8 +/- 0.1 %); type: functional
[40] = tested on: MCF7; experiment: Induction of apoptosis in human MCF7 cells assessed as increase in 17 kDa caspase-3 expression at 50 nM after 48 hrs by Western blot analysis relative to control; type: functional; how it was run: as §1

Chain of DNA topoisomerase 2-alpha (Homo sapiens) (P11388 whole entry): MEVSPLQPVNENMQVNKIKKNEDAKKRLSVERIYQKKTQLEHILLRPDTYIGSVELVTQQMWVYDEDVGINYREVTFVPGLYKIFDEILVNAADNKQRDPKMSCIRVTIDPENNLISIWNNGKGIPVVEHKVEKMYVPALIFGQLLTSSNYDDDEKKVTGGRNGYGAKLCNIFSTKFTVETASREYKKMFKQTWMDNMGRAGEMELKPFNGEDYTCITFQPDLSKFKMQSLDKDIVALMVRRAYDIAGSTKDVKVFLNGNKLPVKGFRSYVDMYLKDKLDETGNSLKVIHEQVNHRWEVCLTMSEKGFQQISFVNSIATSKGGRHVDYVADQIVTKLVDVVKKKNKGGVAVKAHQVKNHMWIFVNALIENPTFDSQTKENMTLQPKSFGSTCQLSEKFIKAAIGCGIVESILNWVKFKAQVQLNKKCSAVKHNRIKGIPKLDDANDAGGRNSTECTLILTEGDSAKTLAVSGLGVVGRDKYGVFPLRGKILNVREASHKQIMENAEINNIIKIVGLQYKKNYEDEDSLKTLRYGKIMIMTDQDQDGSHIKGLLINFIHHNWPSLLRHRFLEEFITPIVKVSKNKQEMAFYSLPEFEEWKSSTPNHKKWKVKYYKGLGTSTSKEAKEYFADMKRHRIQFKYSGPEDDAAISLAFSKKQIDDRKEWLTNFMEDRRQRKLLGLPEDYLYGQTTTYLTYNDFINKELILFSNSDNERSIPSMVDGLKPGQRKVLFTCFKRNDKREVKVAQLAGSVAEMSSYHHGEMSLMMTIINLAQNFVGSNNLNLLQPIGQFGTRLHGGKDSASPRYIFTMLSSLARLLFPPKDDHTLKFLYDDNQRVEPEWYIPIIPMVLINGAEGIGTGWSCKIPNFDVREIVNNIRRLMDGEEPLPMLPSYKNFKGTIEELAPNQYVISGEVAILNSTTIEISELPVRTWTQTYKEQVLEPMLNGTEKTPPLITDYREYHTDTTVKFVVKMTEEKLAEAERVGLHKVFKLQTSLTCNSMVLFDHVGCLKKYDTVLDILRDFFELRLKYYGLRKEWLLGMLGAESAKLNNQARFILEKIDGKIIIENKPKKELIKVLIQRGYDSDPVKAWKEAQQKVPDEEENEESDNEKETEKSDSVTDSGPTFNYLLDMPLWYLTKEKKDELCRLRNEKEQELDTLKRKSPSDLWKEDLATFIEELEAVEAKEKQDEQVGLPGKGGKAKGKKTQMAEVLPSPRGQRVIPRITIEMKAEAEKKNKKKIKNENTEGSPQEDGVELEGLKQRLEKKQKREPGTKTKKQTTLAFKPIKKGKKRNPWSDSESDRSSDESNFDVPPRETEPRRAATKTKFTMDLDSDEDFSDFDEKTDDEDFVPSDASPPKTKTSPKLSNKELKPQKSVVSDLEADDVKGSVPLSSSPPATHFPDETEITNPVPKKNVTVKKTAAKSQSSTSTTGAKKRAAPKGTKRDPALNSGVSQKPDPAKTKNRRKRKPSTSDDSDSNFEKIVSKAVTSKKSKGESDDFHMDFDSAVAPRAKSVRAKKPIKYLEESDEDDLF
Chain of Cyclin-dependent kinase 1 (Homo sapiens) (P06493 whole entry, looked up): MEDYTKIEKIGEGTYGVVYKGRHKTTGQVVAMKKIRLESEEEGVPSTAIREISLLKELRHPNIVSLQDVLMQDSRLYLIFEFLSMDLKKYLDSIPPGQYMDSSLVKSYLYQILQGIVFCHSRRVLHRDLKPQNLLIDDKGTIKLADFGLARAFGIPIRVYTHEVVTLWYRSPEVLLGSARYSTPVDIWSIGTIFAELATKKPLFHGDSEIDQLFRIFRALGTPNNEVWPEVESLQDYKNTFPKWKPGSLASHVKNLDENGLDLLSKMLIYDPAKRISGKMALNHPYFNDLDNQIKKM

Question: Which Activity [1] does the source give for `COc1ccc(/C=C2\N=C3C=CC=CN3C2=O)cc1` here?
Answer: The Activity was “Active”.

Question: What about the Activity [2] of the same compound?
Answer: The Activity was 80.1%.

Question: And the fold change (FC) [3]?
Answer: The fold change (FC) was 0.2.

Question: And the Kb [4]?
Answer: The Kb was 2e+06 M⁻¹.

Question: And the “fold change (FC)” value [5]?
Answer: The value was 1.4.

Question: And the CC50 at 48 h ([6]; Vero cells, read-out: LC50)?
Answer: Its CC50 at 48 h is 1500 nM.

Question: What about the Activity ([6]; vero, 48 h) of the same compound?
Answer: The Activity was “Dose-dependent effect”.

Question: And the fold change (FC) [7]?
Answer: Its fold change (FC) is 0.9.

Question: And the “fold change (FC)” value [8]?
Answer: The value was 1.6.

Question: And the “fold change (FC)” value [9]?
Answer: The value was 2.

Question: And the fold change (FC) [10]?
Answer: Its fold change (FC) is 1.4.

Question: What about the inhibition [11] of the same compound?
Answer: Its inhibition is “Active”.

Question: And the IC50 [12]?
Answer: The IC50 was 64 nM.

Question: And the inhibition [13]?
Answer: Its inhibition is “Active”.

Question: And the IC50 [14]?
Answer: The IC50 was 54 nM.

Question: And the “fold change (FC)” value [15]?
Answer: Its value is 0.2.

Question: And the Activity [16]?
Answer: The Activity was “Dose-dependent effect”.

Question: And the fold change (FC) [17]?
Answer: The fold change (FC) was 2.5.

Question: What about the “growth inhibition (GI)” value [18] of the same compound?
Answer: Its value is “Dose-dependent effect”.

Question: And the IC50 [19]?
Answer: The IC50 was 60 nM.

Question: What about the fold change (FC) [20] of the same compound?
Answer: Its fold change (FC) is 1.2.

Question: What about the IC50 at 48 h ([21]; African green monkey (Chlorocebus sabaeus), Vero cells) of the same compound?
Answer: The IC50 at 48 h was 1500 nM.

Question: And the “growth inhibition (GI)” value ([21]; chlorocebus sabaeus, vero, 48 h)?
Answer: Its value is “Dose-dependent effect”.

Question: And the Activity [22]?
Answer: Its Activity is “Dose-dependent effect”.

Question: What about the Activity [23] of the same compound?
Answer: Its Activity is “Dose-dependent effect”.

Question: And the CC50 [24]?
Answer: Its CC50 is 60 nM.

Question: What about the fold change (FC) [25] of the same compound?
Answer: Its fold change (FC) is 2.

Question: What about the fold change (FC) [26] of the same compound?
Answer: Its fold change (FC) is 2.5.

Question: What about the Activity [27] of the same compound?
Answer: The Activity was “Active”.

Question: What about the “fold change (FC)” value [28] of the same compound?
Answer: Its value is 1.2.

Question: What about the inhibition [29] of the same compound?
Answer: Its inhibition is “Active”.

Question: What about the Activity [30] of the same compound?
Answer: Its Activity is “Active”.

Question: And the “fold change (FC)” value [31]?
Answer: The value was 2.

Question: And the “fold change (FC)” value [32]?
Answer: The value was 0.9.

Question: What about the “fold change (FC)” value [33] of the same compound?
Answer: Its value is over 6.

Question: What about the inhibition [34] of the same compound?
Answer: The inhibition was “Active”.

Question: And the “growth inhibition (GI)” value [35]?
Answer: The value was “Dose-dependent effect”.

Question: And the IC50 [36]?
Answer: Its IC50 is 60 nM.

Question: What about the fold change (FC) [37] of the same compound?
Answer: The fold change (FC) was 1.4.

Question: What about the Activity [38] of the same compound?
Answer: Its Activity is “Active”.

Question: What about the Activity [39] of the same compound?
Answer: Its Activity is 20.2%.

Question: What about the “fold change (FC)” value [40] of the same compound?
Answer: Its value is 1.6.
